Each block holds one molecule with its values, some of them ahead of it. Calls of active or inactive are those of the source. The calls are words filed in the database; no cut-off is given here.
Assays:
3T3-L1 [1] = experiment: Induction of adipocytes differentiation in mouse 3T3L1 cells at > 200 uM treated after 48 hrs postconfluence measured after 8 days using MDI protocol; format: functional, cell-based
Method in brief: (§1)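 3T3-L1 cells were induced two days postconfluence in DMEM/10% FBS with compound plus 1 µM dexamethasone, 0.5 mM isobutylmethylxanthine and 1 µg/mL insulin. At 48 h they were refed with compound and 1 µg/mL insulin. From day 4 medium was DMEM/10% FBS, changed every second day. At day 8 cells were formaldehyde-fixed and stained with Oil Red O. Triplicate, three concentrations.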

3T3-L1 [2] = experiment: Induction of adipocytes differentiation in mouse 3T3L1 cells at > 200 uM treated after 48 hrs postconfluence measured after 8 days using DEX protocol; format: functional, cell-based
Method in brief: (§2)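 3T3-L1 cells were grown in DMEM with 10% calf serum. Two days postconfluence (day 0) they were induced in DMEM/10% FBS with compound plus 1 µM dexamethasone, then refed at 48 h with compound. From day 4 medium was DMEM/10% FBS, changed every second day. At day 8 cells were formaldehyde-fixed and stained for triacylglycerol with Oil Red O. Triplicate, three concentrations.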

[3] = molecular target: T1, Peroxisome proliferator-activated receptor gamma (Homo sapiens) (UniProt P37231); experiment: Agonist activity at human PPARgamma ligand binding domain expressed in MEF cells co-transfected with Gal4-responsive luciferase vector assessed as photinus/renilla luciferase activity at 30 uM by transactivation assay relative to control; format: cell-based
T1 sequence (whole entry): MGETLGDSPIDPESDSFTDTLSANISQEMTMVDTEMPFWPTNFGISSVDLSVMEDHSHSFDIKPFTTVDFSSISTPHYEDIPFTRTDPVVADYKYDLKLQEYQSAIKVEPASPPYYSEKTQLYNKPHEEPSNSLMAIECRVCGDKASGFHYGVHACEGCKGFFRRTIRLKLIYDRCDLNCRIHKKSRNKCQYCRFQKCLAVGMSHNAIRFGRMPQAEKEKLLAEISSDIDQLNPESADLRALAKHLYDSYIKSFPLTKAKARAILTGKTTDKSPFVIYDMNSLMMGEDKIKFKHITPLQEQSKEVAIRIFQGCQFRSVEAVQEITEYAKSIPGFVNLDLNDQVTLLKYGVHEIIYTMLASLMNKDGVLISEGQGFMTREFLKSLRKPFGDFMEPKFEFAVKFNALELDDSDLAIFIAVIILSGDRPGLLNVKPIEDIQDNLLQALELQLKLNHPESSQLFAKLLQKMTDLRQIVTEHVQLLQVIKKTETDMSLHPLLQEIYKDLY
Method in brief: (§3)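 Mouse embryonic fibroblasts were transiently transfected at 50-70% confluence. Each well got 2.5 ng pRL-CMV Renilla vector, 30 ng Gal4-responsive luciferase reporter and 15 ng pM-hPPARγ-LBD. Medium was changed at 6 h to DMEM with vehicle (0.1% DMSO), 1 µM rosiglitazone or compound. Cells were lysed 18 h post-transfection for dual luciferase. Photinus was normalized to Renilla and expressed as fold over vehicle. Triplicates, each read in duplicate.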

3T3-L1 [4] = experiment: Increase in insulin-stimulated [14C]2-deoxy-D-glucose uptake in mouse 3T3L1 cells after 48 hrs by scintillation counting; format: functional, cell-based
Method in brief: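 MDI-differentiated 3T3-L1 adipocytes were treated with compound or 1 µM rosiglitazone from day 8 for 48 h, then serum-starved 2 h at 37 °C. Cells were incubated in KRHB pH 7.4 for 30 min, insulin was added for 15 min, then [14C]2-deoxy-D-glucose at 1.0 mM final glucose for 15 min. Background came from 20 µM cytochalasin B wells. Scintillation counting, 8 wells per condition, mean ± SEM.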

MEF = experiment: Apparent cytotoxicity against MEF at 100 uM; format: cell-based; conditions: mouse
[5] = molecular target: T1, Peroxisome proliferator-activated receptor gamma (Homo sapiens); experiment: Agonist activity at human PPARgamma ligand binding domain expressed in MEF cells co-transfected with Gal4-responsive luciferase vector assessed as photinus/renilla luciferase activity at 100 uM by transactivation assay relative to control; format: cell-based; method in brief: as §3
[6] = molecular target: T1, Peroxisome proliferator-activated receptor gamma (Homo sapiens); experiment: Agonist activity at human PPARgamma ligand binding domain expressed in MEF cells co-transfected with Gal4-responsive luciferase vector assessed as photinus/renilla luciferase activity at 40 uM by transactivation assay relative to control; format: cell-based; method in brief: as §3
[7] = molecular target: T1, Peroxisome proliferator-activated receptor gamma (Homo sapiens); experiment: Agonist activity at human PPARgamma ligand binding domain expressed in MEF cells co-transfected with Gal4-responsive luciferase vector assessed as photinus/renilla luciferase activity at 80 uM by transactivation assay relative to control; format: cell-based; method in brief: as §3
3T3-L1 [8] = experiment: Induction of adipocytes differentiation in mouse 3T3L1 cells treated after 48 hrs postconfluence measured after 8 days using MDI protocol; format: functional, cell-based; method in brief: as §1
3T3-L1 [9] = experiment: Induction of adipocytes differentiation in mouse 3T3L1 cells treated after 48 hrs postconfluence measured after 8 days using DEX protocol; format: functional, cell-based; method in brief: as §2

Structure (SMILES): C/C=C/C=C\CC/C=C/C=C/C(=O)NCC(C)C
fold change (FC) [5]: 2

Structure (SMILES): CCCCC/C=C\C/C=C\CCCCCCCC(=O)O
fold change (FC) [6]: 10

Structure (SMILES): C/C=C\C#CCC/C=C\C=C\C(=O)NCC(C)C
fold change (FC) [5]: 2

Structure (SMILES): CCCCCC/C=C\CCCCCCCC(=O)O
fold change (FC) [6]: 10

Structure (SMILES): CC/C=C\C/C=C\C/C=C\CCCCCCCC(=O)O
fold change (FC) [6]: 10

Continued, in another order:

fold change (FC) [3]: 10
Structure (SMILES): C/C=C/C=C\C/C=C\CCCCC/C=C/C(=O)NCC(C)C
Activity (3T3-L1 [1]): inactive
Activity (3T3-L1 [2]): inactive
Activity (3T3-L1 [4]): Dose-dependent effect
Activity (MEF): Toxic

fold change (FC) [5]: 2
Structure (SMILES): C/C=C\C=C/CC/C=C/C=C/C(=O)NCC(C)C

fold change (FC) [7]: 4
Structure (SMILES): CCCCCCC/C=C/C=C/C(=O)NCC(C)C
Activity (3T3-L1 [8]): Active
Activity (3T3-L1 [9]): Active
Activity (MEF): Toxic

From ChEMBL document CHEMBL1151955, “Activation of PPARgamma by metabolites from the flowers of purple coneflower (Echinacea purpurea)” (J Nat Prod, 2009)
